# Source: PubChem BioAssay AID588386 (Southern Research Specialized Biocontainment Screening …, 2011)
# pIC50: −log10 of the molar value. Activity calls are given as the source filed them.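 Rule for the calls: active = phage lysis blocked by at least 50% at any tested dose; inconclusive = replicate wells disagree with each other; inactive = the rest.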
# System: E. coli UTI89 K1F phage lysis inhibition, OD600
# Assay: protection of E. coli UTI89 from phage lysis – set 6, capsule biogenesis inhibitor project, dose response (AID 588386)
# Conditions: not given
# Outline: (§1)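 Assay system – E. coli UTI89 (K1) plus phage-resistant kpsM mutant cultures · Quantity – 1:100 dilution of overnight cultures · Reagent – K1F phage · Technique – absorbance at 600 nm (OD600) · Replicates – each concentration tested in duplicate · Medium – LB growth medium · Times – 1.25 h pre-phage, 3 h post-phage, 37 °C · Read-out basis – lysis by OD600 at 3 h post-phage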
row,Structure (SMILES),pIC50
1,O=C(Nc1ccncc1)c1ccc2ncsc2c1,5.79

# System: not listed separately
# Assay: as above
# Conditions: E. coli UTI89 K1F phage lysis inhibition, OD600; at 100 µM (top of the series)
# Outline: as §1
row,Structure (SMILES),inhibition of phage lysis
1,O=C(Nc1cccc(F)c1)c1ccc2[nH]ccc2c1,-0.99% (inactive)
2,O=C(Nc1ccc(Br)cc1)c1ccc2nc[nH]c2c1,0% (inactive)
3,O=C(Nc1ccc(C(F)(F)F)cc1)c1ccc2nc[nH]c2c1,-0.68% (inactive)
4,O=C(Nc1ccccc1F)c1ccc2ncsc2c1,0.6% (inactive)
5,O=C(Nc1ccc(F)cc1)c1ccc2[nH]ccc2c1,-0.29% (inactive)
6,O=C(Nc1ccc(C(F)(F)F)cc1)c1ccc2ncsc2c1,16.7% (inactive)
7,Cc1ccc(NC(=O)c2ccc3ncsc3c2)cc1,0% (inactive)
8,COC(=O)c1ccc(NC(=O)c2ccc3[nH]ccc3c2)cc1,0.87% (inactive)
9,Cc1ccc(NC(=O)c2ccc3[nH]ccc3c2)cc1,-2.3% (inactive)
10,O=C(Nc1ccc(Cl)cc1)c1ccc2[nH]ccc2c1,0.86% (inactive)
11,O=C(Nc1ccccc1F)c1ccc2ncccc2c1,-2.29% (inactive)
12,O=C(Nc1ccc(Br)cc1)c1ccc2[nH]ccc2c1,1.16% (inactive)
13,O=C(Nc1ccc(Cl)cc1)c1ccc2ncccc2c1,1.19% (inactive)
14,O=C(Nc1cccc(F)c1)c1ccc2nc[nH]c2c1,0% (inactive)
15,O=C(Nc1cccc(F)c1)c1ccc2ncsc2c1,0.9% (inactive)
16,COC(=O)c1ccc(NC(=O)c2ccc3ncsc3c2)cc1,11.5% (inactive)
17,O=C(Nc1cccnc1)c1ccc2ncccc2c1,0.61% (inactive)
18,O=C(Nc1ccccn1)c1ccc2ncccc2c1,1.21% (inactive)
19,O=C(Nc1ccccn1)c1ccc2nc[nH]c2c1,0% (inactive)
20,O=C(Nc1ccccc1F)c1ccc2nc[nH]c2c1,0.34% (inactive)

row,Structure (SMILES),inhibition of phage lysis
1,O=C(Nc1ccc(F)cc1)c1ccc2nc[nH]c2c1,0.99% (inactive)
2,O=C(Nc1ccc(F)cc1)c1ccc2ncccc2c1,0.3% (inactive)
3,O=C(Nc1ccncc1)c1ccc2[nH]ccc2c1,0.29% (inactive)
4,O=C(Nc1cccnc1)c1ccc2[nH]ccc2c1,0.87% (inactive)
5,O=C(Nc1ccccc1F)c1ccc2[nH]ccc2c1,0.33% (inactive)
6,O=C(NCc1ccco1)c1ccc2ncccc2c1,0.91% (inactive)
7,COc1ccc(NC(=O)c2ccc3[nH]ccc3c2)cc1,-14.7% (inactive)
8,O=C(Nc1ccc(C(F)(F)F)cc1)c1ccc2[nH]ccc2c1,-0.66% (inactive)
9,O=C(Nc1ccc(Br)cc1)c1ccc2ncsc2c1,0% (inactive)
10,O=C(NCc1ccco1)c1ccc2[nH]ccc2c1,0.86% (inactive)
11,O=C(Nc1ccncc1)c1ccc2ncccc2c1,0% (inactive)
12,O=C(Nc1cccc(F)c1)c1ccc2ncccc2c1,-1.15% (inactive)
13,O=C(Nc1ccc(F)cc1)c1ccc2ncsc2c1,-0.68% (inactive)
14,O=C(NCc1ccco1)c1ccc2nc[nH]c2c1,0% (inactive)
15,O=C(NCc1ccco1)c1ccc2ncsc2c1,0.88% (inactive)
16,O=C(Nc1cccnc1)c1ccc2ncsc2c1,1.77% (inactive)
17,O=C(Nc1ccc(Cl)cc1)c1ccc2ncsc2c1,1.47% (inactive)
18,O=C(Nc1ccc(Cl)cc1)c1ccc2nc[nH]c2c1,-0.32% (inactive)
19,COc1ccc(NC(=O)c2ccc3nc[nH]c3c2)cc1,0.32% (inactive)
20,COc1ccc(NC(=O)c2ccc3ncsc3c2)cc1,3.54% (inactive)
